An excerpt weighted towards active compounds, which were near 2.3% of everything screened.
TRPC4 PAM: allosteric potentiators of mouse TRPC4 channel; AID 2227; hit rate 0.42% among 310,000; B-score at 10 µM; HEK293 TRPC4beta/mu-opioid, DAMGO EC20, Fluo-4 Ca2+ flux; active compounds read high;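 active = B-score of calcium response area above 5 SD of library B-scores, with initial fluorescence ratio within 5 SD of library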
Target sequence (Q9QUQ5 whole entry, looked up): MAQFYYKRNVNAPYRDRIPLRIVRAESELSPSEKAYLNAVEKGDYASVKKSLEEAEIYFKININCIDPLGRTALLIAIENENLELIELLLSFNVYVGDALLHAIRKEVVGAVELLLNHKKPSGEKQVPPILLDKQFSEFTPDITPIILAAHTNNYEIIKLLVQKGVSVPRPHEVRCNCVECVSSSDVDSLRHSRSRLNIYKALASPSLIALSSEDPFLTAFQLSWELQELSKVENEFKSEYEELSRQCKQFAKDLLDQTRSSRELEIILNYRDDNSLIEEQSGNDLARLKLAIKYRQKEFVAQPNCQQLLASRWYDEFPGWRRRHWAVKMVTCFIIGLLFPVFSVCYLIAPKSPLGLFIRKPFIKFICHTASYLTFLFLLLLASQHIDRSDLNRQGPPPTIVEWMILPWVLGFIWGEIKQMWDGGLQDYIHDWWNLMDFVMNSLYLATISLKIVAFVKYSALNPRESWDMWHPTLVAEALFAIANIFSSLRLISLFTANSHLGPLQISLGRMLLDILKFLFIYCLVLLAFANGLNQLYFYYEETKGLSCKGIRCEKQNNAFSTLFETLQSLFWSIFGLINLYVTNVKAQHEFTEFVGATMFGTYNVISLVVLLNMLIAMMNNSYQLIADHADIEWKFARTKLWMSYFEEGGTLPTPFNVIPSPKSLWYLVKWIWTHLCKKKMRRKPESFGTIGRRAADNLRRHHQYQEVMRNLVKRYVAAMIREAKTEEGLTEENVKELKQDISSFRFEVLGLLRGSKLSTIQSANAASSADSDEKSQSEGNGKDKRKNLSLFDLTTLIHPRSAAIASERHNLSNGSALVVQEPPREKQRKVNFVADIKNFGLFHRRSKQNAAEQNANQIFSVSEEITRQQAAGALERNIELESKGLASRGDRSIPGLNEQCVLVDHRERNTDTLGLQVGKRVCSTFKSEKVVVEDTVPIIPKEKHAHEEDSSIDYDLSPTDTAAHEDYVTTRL
TRPC4 act: opens the mouse TRPC4 cation channel | Q9QUQ5 | HEK293 TRPC4beta/mu-opioid, Fluo4 calcium fluorescence; active compounds read high | B-score at 10 µM | hit rate 0.49% among 310,000 | AID 2237;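 active = B-score above 5 SD of library B-scores, and initial fluorescence ratio not above library mean plus 5 SD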;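 also: positive B-score marks a calcium rise read as TRPC4 activation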
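Assay system: HEK293 cells stably co-expressing mouse TRPC4beta and mu-opioid receptor / Timing: Fluo4 dye loading 45 min at room temperature, 110 s recording / Signal: Fluo4 calcium-sensitive dye fluorescence, kinetic, 1 Hz baseline / Read-out: integrated baseline-normalised fluorescence ratio, converted to per-well B score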
TRPC6 inh: blocks the mouse TRPC6 cation channel | HEK293-TRPC6, membrane potential dye, ACh-evoked depolarization; active compounds read low | B-score at 10 µM | hit rate 1.1% among 310,000 | AID 2553;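 active = B-score under library mean minus 3 SD, initial fluorescence not abnormally high, positive integrated signal ratio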;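 also: B-score derived from integrated fluorescence ratio over the kinetic read; more negative B-score means stronger inhibition of depolarization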
TRPC6 activator: activators of mouse TRPC6 channel; Q61143; HEK293-TRPC6 membrane potential dye fluorescence; active compounds read high; B-score at 10 µM; hit rate 0.13% among 310,000;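 active = B-score of the integrated fluorescence ratio above library mean plus 3 SD, and starting fluorescence ratio within library mean plus 5 SD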;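 also: higher score means more depolarization so channel activation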
TRPC4 block: TRPC4 (mouse) channel inhibition; Q9QUQ5; HEK293 TRPC4beta/mu-opioid, DAMGO-evoked Fluo4 calcium flux; active compounds read low; B-score at 10 µM; hit rate 0.39% among 300,000;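 active = B-score over 3 SD under the library average, no early fluorescence shift, positive overall ratio signal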
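Test system – stable TRPC4beta/mu-opioid receptor HEK293 cells · Probe or stimulus – DAMGO, a submaximal dose followed by a maximal one · Dosing – one concentration per compound · Signal – Fluo4 calcium fluorescence by kinetic imaging, 5 s 1 Hz baseline · Evaluation – per-well B score of integrated baseline-normalized Fluo4 ratio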
Each line names hits and unclear results; the compound was inactive in the other large screens.

Cc1ccc(Nc2nc3ccccc3[nH]2)nc1	TRPC4 act 108
Cc1nc(SC(C)C(=O)NCC2CCCO2)c2cc(-c3ccccc3)sc2n1 (stereo not drawn)	none
CCOc1cccc(OCCCCn2ccnc2)c1	TRPC4 act 43
O=C(NC12CC3CC(CC(C3)C1)C2)N1CCN(C(=O)c2ccco2)CC1	none
COC(=O)C1=C(C)N(Cc2ccccc2)C(=S)N[C@H]1c1cccc(F)c1	TRPC4 block -5
CNC(=S)N/N=C/c1cn(Cc2ccc(F)cc2)c2ccccc12	TRPC4 PAM 11
CC(C)C(=O)N(Cc1ccc(F)cc1)Cc1nc2ccccc2c(=O)[nH]1	none
COc1cccc(C(c2nnnn2C(C)(C)C)N2CCN(C3CCCCC3)CC2)c1OC (stereo not drawn)	TRPC4 block -6
CCOc1ccc(-c2nc(CSCC(=O)NCc3ccco3)c(C)o2)cc1	TRPC6 activator 12
COCCn1c(SCC(=O)N2CCc3ccccc3C2)nc2ccccc2c1=O	TRPC4 block -5
CCCC1=[N+](CC(=O)c2ccc(C)cc2)CCn2cccc21	TRPC4 block -6
CN(C)CCOC(=O)C12CC3(C)CC(C)(CC(C)(C3)C1)C2	TRPC4 act 46
CC(C)n1c(SCC(=O)N2c3ccccc3Sc3ccccc32)nc2c1c(=O)n(C)c(=O)n2C	TRPC4 PAM 17
Cc1ccccc1N1CC(O)(c2cccs2)[N+]2=C1CCCC2 (stereo not drawn)	TRPC4 block -9
CCNC(=S)N(Cc1cc2cc(C)ccc2[nH]c1=O)C1CCCC1	TRPC4 PAM 12
CC(C)(C)c1ccc(OCC(=O)NNC(=O)CCc2ccccc2)cc1	none
N#C/C(=C/c1cccn1-c1cccc(C(=O)O)c1)c1ccc(Cl)cc1	TRPC4 block -6
CCCC(=O)NC(c1ccccc1)c1ccc2cccnc2c1O (stereo not drawn)	TRPC6 inh -5.8
CCCCCC(=O)NNC(=S)NC(=O)c1ccc([N+](=O)[O-])cc1	TRPC4 act 79
Cc1[nH]c2ccccc2c1CN1CCC(Cc2ccccc2)CC1	TRPC4 act 67
CN(C)C(CNC(=O)c1cccs1)c1cccnc1 (stereo not drawn)	none
Oc1ccc(Cl)cc1C1=NNC(c2cccs2)C1 (stereo not drawn)	none
N#C/C(=C\c1cccc([N+](=O)[O-])c1)C(=O)NCC1CCCO1 (stereo not drawn)	TRPC4 PAM 12
COc1ccc(S(=O)(=O)N2CCN(c3cc(-c4ccccc4)nc4ncnn34)CC2)cc1	none
Cn1cnc([N+](=O)[O-])c1Sc1ccc(Br)cc1	none
CCN(CC)CCNc1nc(SC)nc2sc3c(c12)CCN(C)C3	none
COc1ccccc1Cn1c(CCCO)nc2ccccc21	none
Cc1cc(CN2CCCC(C(=O)Nc3ccc(-c4nc5ccccc5[nH]4)cc3)C2)n[nH]1 (stereo not drawn)	TRPC4 block -5
CCOC(=O)C1CCCN(C(c2ccccn2)c2c(C)[nH]c3ccccc23)C1 (stereo not drawn)	TRPC4 act 148
COc1cccc(CNC(=O)CSCC(=O)Nc2ccc(C)cc2)c1	none
COc1ccc(C2=NOC(Cn3c(Cc4ccc(Cl)cc4)nc4c3c(=O)n(C)c(=O)n4C)C2)cc1 (stereo not drawn)	TRPC4 PAM 10
O=C(N/N=C\C=C\c1ccc2c(c1)OCO2)C1COc2cc3ccccc3cc2O1 (stereo not drawn)	TRPC4 PAM 12
CCc1nnc(SCC(=O)Nc2ccccc2)n1CC1CCCO1 (stereo not drawn)	none
Cc1cc(OCc2cc(C(=O)N(C)C3CCOC3)no2)cc(C)c1Cl (stereo not drawn)	none
CCCOc1cccc(C2C(C(=O)c3ccc(C)o3)=C(O)C(=O)N2c2nc(C)c(C(C)=O)s2)c1 (stereo not drawn)	none
Cc1ccc(S(=O)(=O)N2CCC(C(=O)OCC(=O)N(C)CC(=O)Nc3ccc(F)cc3)CC2)cc1C	TRPC4 PAM 79
CN(C)CCCN(C(=O)CCc1ccccc1)c1nc2ccc(Br)cc2s1	none
Cc1cccc(NC(=O)c2c(-c3ccccc3)noc2C)n1	none
COCCn1c(SC(C)C(=O)NCC2CCCO2)nc2sc3c(c2c1=O)CCC3 (stereo not drawn)	none
C=CCNC(=O)C(=O)NCC1CCCN1S(=O)(=O)c1cccs1 (stereo not drawn)	TRPC4 PAM 86
Cc1ccc(NC(=O)CNc2ccccc2CN(C)C2CCCCC2)cc1	TRPC4 block -6
O=[N+]([O-])c1cccc(-c2noc(-c3ccco3)n2)c1	none
COc1ccc(N2CCN(C(=O)c3ccc(N(C)S(=O)(=O)c4ccc(C)cc4)cc3)CC2)cc1	TRPC4 PAM 38, TRPC4 act 44
O=C(Nc1ccccc1N1CCN(C(=O)c2ccccc2)CC1)c1ccc(Br)o1	TRPC4 block -7
CCN(C(=O)CSc1nnc(C)n1-c1ccccc1)C1CCS(=O)(=O)C1 (stereo not drawn)	none
Cc1cc(OCc2cc(C(=O)NC(C)c3c(C)nn(C)c3C)no2)cc(C)c1Cl (stereo not drawn)	none
O=[N+]([O-])c1ccc(-c2nn(-c3ccccc3)cc2/C=N/n2c(-c3ccncc3)n[nH]c2=S)cc1	none
S=C(NCc1ccccc1)N1CCN(C2CCCCC2)CC1	TRPC4 act 76
Cc1ccc(-c2nc3c(Cl)cc(Cl)cc3c(=O)n2O)cc1	TRPC4 act 112
COc1cc2c(cc1OC)CN(Cc1cc(=O)n3c(-c4ccccc4)csc3n1)CC2	TRPC4 act 122
CC(C)N1C(=S)N(Cc2ccco2)C(=O)C1CC(=O)Nc1ccccc1 (stereo not drawn)	none
CC1CCc2sc3ncnc(N4CCOCC4)c3c2C1 (stereo not drawn)	TRPC4 block -6
COc1ccc(CCNC(=O)CSc2nnc3ccc(-c4ccccn4)nn23)cc1	none
CC1CC(=O)N(CC(=O)Nc2ccc(F)cc2)c2ccccc2S1(=O)=O (stereo not drawn)	none
O=c1c2ccc(Cl)cc2nc(-c2ccc([N+](=O)[O-])cc2)n1O	TRPC4 act 63
Cc1ccccc1C(=O)NNC(=S)NC(=O)c1ccccc1	TRPC4 act 205
Cc1cc(C)c(S(=O)(=O)NC(CC(=O)O)c2cccc([N+](=O)[O-])c2)c(C)c1 (stereo not drawn)	none
COc1ccc(CCNC2CCc3ccccc3C2)cc1 (stereo not drawn)	none
CCCCN(CC)CCNc1c(N2CCN(C(=O)OCC)CC2)c(=O)c1=O	TRPC4 act 124 (no result: TRPC4 block)
O=C(Nc1ccc(Nc2ccccc2)cc1)c1ccc(Br)o1	TRPC4 PAM 13
Cn1c(CC(=O)c2ccc(Br)cc2)[n+](C)c2ccccc21	none
O=C(N/N=C/C(Br)=C/c1ccccc1)c1ccccc1[N+](=O)[O-]	TRPC4 PAM 12
CCCc1nc(SC2CCCC2)c2c(=O)n(C)c(=O)n(C)c2n1	TRPC4 block -5
COc1ccc(/C=C2\SC(=S)N(N3C(=O)CCC3=O)C2=O)cc1O	TRPC4 PAM 144
COc1ccc(-c2noc(CN(C)C(=O)c3ccoc3C)n2)cc1OC	none
CCOC(=O)C1(Cc2cccc(F)c2)CCN(CCCn2cccn2)CC1	none
